Bioassay records (PubChem BioAssay)
A selection: hits, their analogues and other compounds. The true share with any hit is near 4.7%.
697 NFkB inh – inhibitors of the PMA/ionomycin-induced NF-kB reporter in 697 B cells. 0.33% of 330,000 active. AID 435022. 697 B-cell NF-kB luciferase reporter, 16 h. inhibition, % at 4 µM; in the data active means inhibition above about 35%
Jurkat NFkB inh – lowers PMA/ionomycin-induced NF-kB signal in Jurkat cells | 0.53% of 330,000 active | PMA/ionomycin-induced NF-kB luciferase reporter, luminescence | inhibition, % at 4 µM | AID 435003; in the data active means inhibition above about 50%
Mdm2-MdmX inh – inhibitors of human Mdm2/MdmX interaction. SaOS-2 split-luciferase Mdm2/MdmX complementation, luminescence. inhibition, % at 8 µM. 3% of 330,000 active. AID 485346;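 active means inhibition of at least 50% at 8 µM in the primary screen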
Target sequence (O15151 whole entry, looked up): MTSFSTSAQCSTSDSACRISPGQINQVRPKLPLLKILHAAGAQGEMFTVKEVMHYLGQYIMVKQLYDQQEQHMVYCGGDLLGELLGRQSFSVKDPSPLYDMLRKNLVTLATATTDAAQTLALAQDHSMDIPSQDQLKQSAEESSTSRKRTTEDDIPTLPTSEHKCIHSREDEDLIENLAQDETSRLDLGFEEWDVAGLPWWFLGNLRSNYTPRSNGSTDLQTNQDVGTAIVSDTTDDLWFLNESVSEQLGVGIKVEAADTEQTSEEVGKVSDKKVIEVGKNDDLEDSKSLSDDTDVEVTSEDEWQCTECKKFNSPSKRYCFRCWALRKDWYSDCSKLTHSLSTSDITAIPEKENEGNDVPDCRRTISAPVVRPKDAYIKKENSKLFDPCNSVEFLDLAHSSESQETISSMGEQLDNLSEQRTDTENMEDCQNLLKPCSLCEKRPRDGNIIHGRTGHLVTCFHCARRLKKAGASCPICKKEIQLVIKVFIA
Target sequence (Q00987 whole entry, looked up): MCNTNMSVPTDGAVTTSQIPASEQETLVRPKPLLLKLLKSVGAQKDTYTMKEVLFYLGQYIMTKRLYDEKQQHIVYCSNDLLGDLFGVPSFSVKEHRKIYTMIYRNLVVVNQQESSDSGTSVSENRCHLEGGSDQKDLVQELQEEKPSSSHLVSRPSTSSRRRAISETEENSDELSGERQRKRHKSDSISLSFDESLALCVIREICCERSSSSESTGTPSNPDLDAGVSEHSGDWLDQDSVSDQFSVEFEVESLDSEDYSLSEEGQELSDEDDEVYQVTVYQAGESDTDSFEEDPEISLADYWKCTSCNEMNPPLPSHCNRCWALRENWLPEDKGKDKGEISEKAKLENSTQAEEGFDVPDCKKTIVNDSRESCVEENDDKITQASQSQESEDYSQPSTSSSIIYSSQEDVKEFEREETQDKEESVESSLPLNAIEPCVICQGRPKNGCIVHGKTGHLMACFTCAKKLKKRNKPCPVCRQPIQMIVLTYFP
aSyn UTR inh – 5' untranslated region of α-synuclein, MLPCN primary screen | alpha-synuclein 5'UTR reporter, inhibitor activity | inhibition, % (tested at 7.5 µM) | 0.82% of 300,000 active | AID 1813; in the data active means inhibition above about 60%; inconclusive means no clear call, values can overlap the other calls;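 further: H4 neuroglioblastoma cells stably carrying SNCA 5'UTR luciferase fusion; 0% = DMSO wells and 100% = positive control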
IMP-1 inhibitor – inhibitors of Pseudomonas aeruginosa IMP-1 metallo-beta-lactamase. purified IMP-1, nitrocefin hydrolysis, epi-absorbance fluorescence. 0.45% of 290,000 active. inhibition, % at 5.6 µM;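 active means inhibition above the mean plus 3 SD of all compounds in the same screening run, cut at about 4.5% in these data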;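 further: 0% = IMP-1 with DMSO and 100% = DMSO wells lacking enzyme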
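System: purified IMP-1 / Input: IMP-1 dispensed at 0.2 nM / Medium: 50 mM HEPES pH 7.1, 50 µM ZnSO4, 0.05% Brij 35 / Timing: 15 min enzyme–compound preincubation, then 25 min nitrocefin reaction, 25 °C / Technique: plate fluorescence quenching by hydrolysis product, ex 480/em 530 nm / Repeats: singlicate testing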
VIM-2 inhibitor – blocks Pseudomonas aeruginosa VIM-2 metallo-beta-lactamase. 0.89% of 290,000 active. purified VIM-2, nitrocefin hydrolysis, epi-absorbance fluorescence. inhibition, % at 5.6 µM. AID 1527;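 active means inhibition above the mean of all tested compounds plus 3 SD, cutoff set per screening run, cut at about 7.5% in these data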;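 further: red hydrolysis product quenches plate fluorescence so inhibitors raise well fluorescence; 0% = enzyme with DMSO and 100% = DMSO without enzyme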
Mdm2-MdmX conf – confirmation of human Mdm2/MdmX interaction inhibitors | shares compounds with Mdm2-MdmX inh | Mdm2-MdmX binding, luminescent assay | inhibition, % at 8 µM | 55% of 10,000 active | AID 489028; in the data active means inhibition above about 40%
FLuc counter – inhibits full-length luciferase, flagging false Mdm2/MdmX hits. shares compounds with Mdm2-MdmX inh. SaOS-2 full-length luciferase counterscreen, luminescence. inhibition, % at 8 µM. 77% of 6,200 active. AID 504607;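 active means mean inhibition at 8 µM reaching about 37%, which flags the compound as non-specific, limit read from the data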;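 further: p53-null SaOS-2 cells with luciferase driven by a doxycycline-inducible promoter; compound on cells about two nights before reading with doxycycline added after day one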
* marks the source's active call; other numbers are inactive results; ? = inconclusive; · = not tested or not shown; ! = not active in a repeat.

SMILES	697 NFkB inh	Jurkat NFkB inh	Mdm2-MdmX inh	aSyn UTR inh	IMP-1 inhibitor	VIM-2 inhibitor	Mdm2-MdmX conf	FLuc counter
O=C1C2C(c3ccccc3)CC=CC2[C@H](c2ccoc2)N1Cc1ccccc1 (some centres not stated)	14	13	2	-13	·	·	·	·
Cc1ccc(CNC(=O)c2ccc(N3CCC4(CC3)CC(c3ccccc3)=NO4)c(N)c2)cc1	-24	10	55*	-10	-2	-2	0	·
CCCCn1c(-c2ccc(Cl)c(Cl)c2)nc2cc3[nH]c(=O)c(C(C)C)nc3cc21	-43	-17	19	-22	-3	-3	·	·
COc1ccc(C2CC(c3cccc(Cl)c3)=NN2c2ccc(S(N)(=O)=O)cc2)cc1 (configuration not stated)	8	·	68*	·	·	·	-3	·
FC(F)(F)c1cnc(NNC(=S)Nc2ccccc2Cl)c(Cl)c1	-28	-3	86*	-13	-4	-5	22	·
COc1ccc(S(=O)(=O)N2CCc3ccccc32)cc1C(=O)Nc1ccc(C(N)=O)cc1	-6	13	98*	-9	·	·	60*	66*
N=c1n(CCN2CCCCC2)c2ccccc2n1CC(O)COc1ccccc1 (configuration not stated)	5	23	61*	-24	-6	-2	38	81*
Fc1ccc(-c2nnc(NC3=NCCCCC3)o2)cc1	-95	-16	54*	98*	-4	-4	50*	55*
Cc1ccc(-n2nnnc2-c2ccccc2)cc1	10	0	31	13	-2	-2	·	·
Cc1ccc(N(CC(=O)NCCc2ccc(F)cc2)S(=O)(=O)c2ccc(Cl)c([N+](=O)[O-])c2)c(C)c1	14	-8	100*	-24	-1	0	7	·
CCc1nnc(NC(=O)CCS(=O)(=O)c2ccc(C)cc2)s1	-19	2	42	-22	·	·	·	·
COc1ccccc1N1CCN(Cc2cc(=O)c(OCC(=O)NC(C)C)co2)CC1	-2	-1	11	-3	-2	-1	·	·
O=C(N/N=C/c1c(O)ccc2ccccc12)Nc1ccccc1	-32	1	30	2	·	·	·	·
Cc1oc(-c2ccc(Cl)cc2)nc1CN1CCC(C(=O)N2CCc3ccccc3C2)CC1	-17	16	52*	37	-2	-4	37	58*
CCC(C)NC(=S)N(CCc1ccccc1)Cc1cc2cc(OC)c(OC)cc2[nH]c1=O (configuration not stated)	-30	-21	8	1	-2	-2	·	·
O=C(CN1C(=O)c2ccccc2S1(=O)=O)N1CCc2ccccc2C1	7	8	55*	46	-3	-1	39	77*
COc1cccc(/C=N/NC(=O)CNC(=O)c2ccc3c(c2)OCCO3)c1O	-2	-3	20	27	-2	-4	·	·
CC(C)(C)c1ccc(C(=O)NNC(=S)NC(=O)c2cccnc2)cc1	-20	-39	34	60	-1	-2	·	·
O=C(Nc1cccc(S(=O)(=O)N2CCCCC2)c1)Nc1ccc(Cl)cc1Cl	12	6	88*	26	-1	-3	40	·
CC(=O)Nc1cccc(C(=O)/C=C/c2ccc(C)cc2)c1	25	-8	57*	-123	-3	-3	52*	54*
N#CC1=C(N)Oc2cc(O)ccc2C1c1cccs1 (configuration not stated)	8	10	25	17	-2	-1	·	·
Nc1nn(-c2ccccc2)c(N)c1N=Nc1ccccc1	-236	-5	-171	-106	-1	1	·	·
CCc1ccc(-c2nc(CN3CCC(C(=O)NCc4ccccc4OC)CC3)c(C)o2)cc1	3	11	57*	-14	-2	-4	25	·
O=C(NC1CCCC1)C(c1ccc(F)cc1)N(Cc1ccccc1Cl)C(=O)CCl (configuration not stated)	-52	-4	55*	-2	-1	0	20	·
Cc1cc(C(=O)OCC(=O)NCc2ccc(F)cc2)c2ccccc2n1	8	4	18	·	·	·	·	·
SMILES	697 NFkB inh	Jurkat NFkB inh	Mdm2-MdmX inh	aSyn UTR inh	IMP-1 inhibitor	VIM-2 inhibitor	Mdm2-MdmX conf	FLuc counter
Cc1ccccc1CN1C(=O)c2ccccc2S1(=O)=O	8	16	28	-18	0	-2	·	·
O=C(Nc1nc(NC(=O)c2ccco2)n(-c2ccccc2)n1)c1ccccc1	-24	9	74*	79*	-2	-2	64*	46*
C/C(=N\OC(=O)c1c(-c2ccccc2Cl)noc1C)c1ccncc1	-3	-5	-36	-14	-1	-1	·	·
COc1cc(OC)cc(C(=O)O/N=C(\N)c2ccccn2)c1	-88	-71	54*	-130	-2	0	-4	·
CCOC(=O)COc1c(OC)cc(Cl)cc1C1Nc2ccccc2C(=O)N1c1ccccc1 (configuration not stated)	2	1	5	9	2	-4	·	·
CN1CCN(C(c2ccccc2)c2ccc(Cl)cc2)CC1 (configuration not stated)	16	-14	36	·	·	·	·	·
O=[N+]([O-])c1cc(Cl)cc(/C=N\Nc2ccccn2)c1O	-8	-12	70*	90*	-2	-1	77*	55*
Cc1ccc(OCCC(=O)NNC(=O)c2cc(C)oc2C)cc1	-5	0	2	1	·	·	·	·
O=C(/C(=C\c1ccccc1)c1nc2ccccc2[nH]1)c1ccc(Cl)cc1	-123	-80	100*	-228	-2	-3	-54	·
Clc1ccc(OCCCNCc2ccccc2)c(Br)c1	10	4	65*	-30	-1	0	24	·
C=CCn1cc(/C=C/c2cc[n+](C)cc2)c2ccccc21	5	21	65*	17	7.8*	10*	42*	76*
COc1ccc(/C=N/OC/C(O)=C(\C#N)c2nc3ccccc3[nH]2)cc1OC	27	24	73*	-2	1	-1	25	·
CCN(CC)CCN(Cc1cc2ccc(C)c(C)c2[nH]c1=O)C(=S)NCc1ccco1	-3	1	88*	19	0	0	54*	82*
CC[C@H](C)[C@@H]1NC(=O)[C@H]([C@@H](C)CC)NC(=O)[C@@H](CC(C)C)NC(=O)[C@H](Cc2ccccc2)NC(=O)[C@H](Cc2ccccc2)NC(=O)[C@@H]2CCCN2C(=O)[C@@H]2CCCN2C(=O)[C@H](C(C)C)NC(=O)[C@H](CC(C)C)NC1=O	9	0	52*	·	·	·	12	·
COc1ccc(C(=O)NCCCNC(=O)c2cnccn2)cc1Br	1	1	-6	-1	0	0	·	·
O=C(Nc1ccc(F)cc1)Nc1nnc(COc2ccccc2F)s1	-6	-6	91*	2	-2	-1	82*	44*
